Measurements published in PMC3586205 (European journal of pharmacology, 2012).
Like-named read-outs stand apart in the source and are kept apart here.

Columns and labels:
[1] = biological target: human cannabinoid CB1 receptor (Homo sapiens, UniProt P21554); assay: Cannabinoid CB1 receptor radioligand binding, displacement of [3H]CP55,940
[2] = test system: spontaneous activity in mice; assay: Spontaneous; format: in vivo
In short: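 Separate groups of mice per dose were injected i.v. with vehicle (ethanol:Emulphor-620:saline 1:1:18) or test compound. Five minutes later each was placed in an activity chamber for 10 min. Total photobeam interruptions were counted and expressed as % inhibition of the vehicle group. ED50s were derived by log-dose linear regression, taking 90% inhibition as maximal.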

[3] = test system: rectal temperature in mice; assay: Rectal temperature, mouse test battery; format: in vivo
food intake in mice = assay: Feeding behavior: 1-h food intake after 24-h food deprivation; format: in vivo
[4] = test system: tail flick latency in mice; assay: Tail flick antinociception, mouse test battery; format: in vivo
In short: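 Baseline tail-flick latency was taken to radiant heat (bright light) before i.v. injection of vehicle (ethanol:Emulphor-620:saline 1:1:18) or test compound. Latency was re-measured 20 min post-injection with a 10 s cutoff. Result expressed as %MPE = [(test−control latency)/(10−control)] × 100, separate groups per dose.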

ring immobility in mice = assay: Ring immobility, mouse test battery; format: in vivo; settings: 30 mg/kg i.v.
[5] = test system: cannabinoid agonist-like effects in mice; assay: In vivo test battery; settings: doses up to 30 mg/kg (heterodimer 6b i.p.)
In short: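 Separate groups of mice per dose received test compound in 95% sesame oil/5% dimethylacetamide i.p. Rectal temperature and baseline tail-flick latency were taken before injection. At 40 min mice were put in photobeam activity chambers for 5 min. Tail-flick and temperature were re-measured immediately on removal. Ring immobility was not run.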

Chain of human cannabinoid CB1 receptor (P21554 whole entry): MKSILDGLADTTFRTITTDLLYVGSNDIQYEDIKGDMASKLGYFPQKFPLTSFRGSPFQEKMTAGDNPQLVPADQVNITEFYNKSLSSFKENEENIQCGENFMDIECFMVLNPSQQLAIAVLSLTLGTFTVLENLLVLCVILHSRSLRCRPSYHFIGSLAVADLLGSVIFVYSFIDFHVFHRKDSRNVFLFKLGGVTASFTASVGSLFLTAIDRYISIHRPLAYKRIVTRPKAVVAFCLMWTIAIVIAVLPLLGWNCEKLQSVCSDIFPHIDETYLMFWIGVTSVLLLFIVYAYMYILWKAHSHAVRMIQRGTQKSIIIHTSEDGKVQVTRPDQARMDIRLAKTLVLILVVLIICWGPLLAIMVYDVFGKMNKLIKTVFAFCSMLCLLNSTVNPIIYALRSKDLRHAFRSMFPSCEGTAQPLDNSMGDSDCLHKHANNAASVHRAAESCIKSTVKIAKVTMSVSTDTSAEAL

| SMILES | Ki ([1]; read-out: CB1 Ki (± SEM), displacement of [3H]CP55,940) | SA, % inhibition of activity of vehicle control group (maximum effect) ([2]; 100 mg/kg i.v.) | RT (maximum effect) ([3]; 100 mg/kg i.v.) | effect on food intake (food intake in mice; i.p., doses not stated in text (Fig. 2)) | %MPE tail flick (maximum effect) ([4]; 100 mg/kg i.v.) | RI (maximum effect) (ring immobility in mice) | Ki [1] | SA, % inhibition of activity of vehicle control group (maximum effect) ([2]; 30 mg/kg i.v.) | RT, change in rectal temperature (maximum effect) ([3]; 30 mg/kg i.v.) | decrease in feeding compared to vehicle (food intake in mice; 56 mg/kg i.p., 60 min pre-session, significant) | %MPE tail flick (maximum effect) ([4]; 30 mg/kg i.v.) | activity in test battery when tested alone [5] | effect on food intake (food intake in mice; doses up to 30 mg/kg i.p.) |
| --- | --- | --- | --- | --- | --- | --- | --- | --- | --- | --- | --- | --- | --- |
| CC1=CC[C@@H]2[C@@H](C1)c1c(O)cc(C(C)(C)CCCCC(=O)NCCc3ccc(S(N)(=O)=O)cc3)cc1OC2(C)C [Compound O-606, 6-[(6aR,10aR)-1-hydroxy-6,6,9-trimethyl-6a,7,10,10a-tetrahydro-6H-benzo[c]chromen-3-yl]-6-methyl-N-(4-sulfamoyl-phenyethyl)heptanamide] | 29 nM | 60% (100) | inactive (100) | failed to affect food intake | inactive (100) | – | – | – | – | – | – | – | – |
| CCCc1cc(C(=O)NN2CCCCC2)cc(-c2ccc(Cl)cc2Cl)c1-c1ccc(Cl)cc1 [Compound O-1788, 4-(4-chlorophenyl)-3-(2,4-dichlorophenyl)–N-(piperidin-1-yl)-5-propylbenzamide] | – | – | – | – | – | inactive (30) | 166 nM | inactive (30) | inactive (30) | 56% | inactive (30) | inactive | – |
| Cc1c(C(=O)NCCCCCCCN(C)CCCCCCCNC(=O)c2nn(-c3ccc(Cl)cc3Cl)c(-c3ccc(Cl)cc3)c2C)nn(-c2ccc(Cl)cc2Cl)c1-c1ccc(Cl)cc1 [Heterodimer 6b, N,N′-[(methylimino)diheptane-7,1-diyl]bis[5-(4-chlorophenyl)-1-(2,4-dichlorophenyl)-4-methyl-1H-pyrazole-3-carboxamide]] | – | – | – | – | – | – | – | – | – | – | – | inactive | failed to alter food intake |
